Consider 14 molecules from article PMC5856478 (Biochemistry, 2018).

By IC50 is commonly meant the concentration that inhibits the measured activity by half. For orientation: Kd means the equilibrium constant for the complex coming apart. A high value points to a looser complex.

“Also recorded” adds a separate entry of the source. No end group written: not given here.

Data set [1] has as its target T1, Trx1 (Homo sapiens, UniProt P10599).
T1 sequence (P10599 1-105): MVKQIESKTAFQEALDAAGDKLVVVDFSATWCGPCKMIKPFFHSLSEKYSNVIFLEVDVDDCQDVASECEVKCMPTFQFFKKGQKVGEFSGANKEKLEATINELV
The data set is described as follows: Phage display selection. In kind it is binding. As to conditions: trial 3; bait Trx1; elution with 1GP3; three rounds of bio-panning; DTT 1 mM.

In data set [2] the target is T2, Grx1 (Homo sapiens, UniProt P35754).
T2 sequence (P35754 1-106): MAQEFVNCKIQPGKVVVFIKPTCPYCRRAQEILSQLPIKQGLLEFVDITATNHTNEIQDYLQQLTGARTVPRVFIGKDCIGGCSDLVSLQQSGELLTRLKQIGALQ
The data set can be described thus: Grx1 de-glutathionylation enzyme assay. It counts as biochemical. The method, boiled down:
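Coupled assay: Grx1 (40 ng) reduces Cys-SSG (100 μM), and glutathione reductase recycles the resulting GSSG while oxidising NADPH. Buffer was 0.1 M phosphate pH 7.4 with 1 mM EDTA, BSA, 0.2 mM NADPH, yeast GR (4 units) and 0.25 mM GSH. Grx1 was incubated with peptide at 10–200 μM. NADPH loss was followed at 340 nm. Initial rates were converted to percent inhibition, and values are mean ± SD, n=3 independent experiments.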

For data set [3], the target named is T2, Grx1. The data set is described as follows: Phage display selection. In kind it is binding. The settings on record: trial 2; bait Grx1; elution with 1GP3; three rounds of bio-panning; DTT 1 mM.
For another data set, the system named is human Grx1. As to conditions: ref [53]; cited from earlier work.
For data set [4] the following is noted: not told.
The test system of the next data set is p53. The data set can be described thus: p53 stabilization, Western blotting. The settings on record: 100 μM, 6 h. In kind it is cell-based.
Another data set has as its system MDA-MB-231 cells. The data set can be described thus: Cell viability, Trypan blue assay. It counts as cell-based. The settings on record: 48 h, 37 °C, n= 2 independent experiments. In outline: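 Viability was scored by Trypan blue exclusion. MDA-MB-231 cells in 6-well plates were treated with the TAT-fused test peptide, a reverse-sequence TAT control or a reference Trx1 inhibitor for 48 h at 37 °C. Cells were washed with PBS, trypsinised and resuspended in medium. They were mixed with 0.4% trypan blue and counted on an automated cell counter. Results are mean ± SD of 2 independent experiments.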

Another data set concerns GRP78. The data set can be described thus: GRP78 induction. It counts as cell-based. As to conditions: MDA-MB-231 cells, 100 μM, 6 h. In outline: (§1)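 MDA-MB-231 cells in 6 cm dishes were exposed to the test peptide, a TAT-only peptide, a scrambled-order (reverse) TAT peptide or a reference Trx1 inhibitor at 37 °C for 6 h. Cells were then lysed in TBST with 0.1% Triton X-100, 50 mM NaF and EDTA-free protease inhibitors. Equal protein was run on SDS-PAGE and blotted to PVDF. Primary antibodies (p-Ask1 Thr845, p-JNK Thr183/Tyr185, p-p38 Thr180/Tyr182, p-AMPK Thr172, GRP78, plus total proteins) were applied overnight at 4 °C, followed by HRP secondary and chemiluminescence. Data come from two or three independent experiments.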

The test system of a further data set is AMPK. The data set is described as follows: AMPK phosphorylation, Western blotting. It counts as cell-based. The settings on record: MDA-MB-231 cells, 100 μM, 6 h. In outline: as §1
Background: A western blot detects proteins with antibodies after separation by electrophoresis.

Data set [5] has as its system Trx1. As to conditions: ref [44]; cited from earlier work.
For a further data set, the system named is Trx1-Ask1 interaction. The data set can be described thus: Co-immunoprecipitation of Ask1 and Trx1 in cells. In kind it is cell-based. As to conditions: MDA-MB-231 cells, 6 h; co-IP.
The subject of the next data set is Ask1. The data set can be described thus: Ask1 phosphorylation, Western blotting. In kind it is cell-based. As to conditions: MDA-MB-231 cells, 6 h. The method, boiled down:
as §1

For data set [6] the following is noted: ref [45], [46]; cited from earlier work.
Another data set concerns JNK. The data set can be described thus: JNK phosphorylation, Western blotting. In kind it is cell-based. As to conditions: MDA-MB-231 cells, 100 μM, 6 h. The method, boiled down:
as §1

The test system of another data set is p38. The data set is described as follows: p38 phosphorylation, Western blotting. The settings on record: MDA-MB-231 cells, 100 μM, 6 h. In kind it is cell-based. The method, boiled down:
as §1

For data set [7], the target named is T3, glutaredoxin 1 (Grx1), human, His-tagged, purified (human, UniProt P35754 1-106).
T3 sequence (looked up): T2 sequence (P35754 1-106)
The data set is described as follows: pull-down.

Data set [8] concerns the target T4, thioredoxin 1 (Trx1), human, His-tagged, purified (human, UniProt P10599 1-105).
T4 sequence (looked up): T1 sequence (P10599 1-105)
The data set can be described thus: pull-down.

The target in data set [9] is T3, glutaredoxin 1 (Grx1), human, …. The data set can be described thus: SPR. Background: SPR reads the build-up and loss of mass on a sensor chip optically.
For data set [10] the target is unchanged. The data set is described as follows: BLI. (In general: In BLI a coated tip is dipped into the sample, and binding shifts an interference pattern.)
In data set [11] the target is T4, thioredoxin 1 (Trx1), human, …. The data set is described as follows: BLI.

Turning to RFADPRL [2TP2], the “# of colony” value at Trx1 [1] was found to be 1.

Turning to SLKTTMP [2TP3], on Trx1 [1], the “# of colony” value was 1.

As for ANHTMQV [1GP3], half-maximal inhibition against Grx1 [2] (IC50) required 46 µM.

SHYNYKV [1GP2]: the “Inhibition of Grx1 de-glutathionylation” value on Grx1 [2] (Cys-SSG 100 μM substrate, 0.1 M phosphate pH 7.4, peptide 10–200 μM) is listed as “did not have any inhibitory activity”.

Take GRYAIPL [2GP2]: the “# of colony” value at Grx1 [3] came to 2.

Consider AMYSRGT [2TP1], for which, on Trx1 [1], the “# of colony” value worked out at 2.

As to SVGSFSM [2GP1], the “# of colony” value at Grx1 [3] was found to be 1.

Regarding `N[C@@H](CCC(=O)N[C@@H](CS)C(=O)NCC(=O)O)C(=O)O` [reduced glutathione], the “Binding affinity with human Grx1” value in the data set on human Grx1 is given as “does not have significant binding affinity”.

Regarding ETRWPNT [2GTP1], inhibition against Grx1 [2] was half-maximal at 11 µM (IC50). Besides, the Cell permeability result in [4] is reported as “poor cell permeability”.

`CCC(C)SSc1ncc[nH]1` (centres unmarked) [PX-12, sec-butyl 2-imidazoylyl disulfide]: the p53 stabilization result in the data set on p53 (MCF7 cells (wild-type p53, high Trx1)) is on record as “induced p53 stabilization”; with p53 (MDA-MB-231 cells (mutant p53 R280K)), “strong stabilization of mutant p53”. Moreover, in the data set with MDA-MB-231 cells, the Cell viability result is on record as “significantly decreased viability; also recorded: potent cytotoxicity”. For the same molecule, the GRP78 induction entry in the data set with GRP78 is given as “induced expression of GRP78”. Further, the AMPK phosphorylation result in the data set on AMPK is recorded as “phosphorylation of AMPK”. In addition, the “Cys residues of Trx1 oxidized or modified” value in the data set on Trx1 [5] was “catalytic C32 and redox-sensitive C73”. Besides, the “Disruption of Trx1-Ask1 interaction in cells” value in the data set on Trx1-Ask1 interaction is given as “disrupted the Trx1-Ask1 interaction”. The Ask1 phosphorylation result with Ask1 is “activated Ask1 by phosphorylation”. Also, the “Anti-tumor activity in clinical evaluation” value in data set [6] is on record as “low anti-tumor activity”. Also, the JNK phosphorylation result with JNK is “induced JNK phosphorylation”. In addition, the p38 phosphorylation entry in the data set on p38 is on record as “without p38 phosphorylation”.

B1: biotin-1GP2 (peptide)
peptide: SHYNYKV
modifications: not fully specified (N-terminus); also: biotin, position not given here
In the case of B1, the binding result in data set [7] is “binds”.

B2: non-biotinylated 2GTP1 (peptide)
peptide: ETRWPNT
With B2, the binding result in [8] is given as “binds”.

B3: biotin-1GP3 (peptide)
peptide: ANHTMQV
modifications: not fully specified (N-terminus); also: biotin, position not given here
In data set [9], B3 displayed a Kd of 38 ± 2 µM.

B4: biotinylated 2GTP1 peptide (biotin-2GTP1) (peptide)
peptide: ETRWPNT
modifications: not fully specified (N-terminus); also: biotinylated, position not given here
Consider B4, for which the Kd in data set [10] amounted to 1.2 µM; in [11], 2.5 µM.
